Activity calls are given as the source filed them. The calls are words filed in the database; no cut-off is given here.
How the values were obtained:
Mus musculus [1] = experiment: Antiinflammatory activity against carrageenan-induced paw edema in Swiss albino mouse assessed as swelling thickness at 100 mg/kg, po after 90 mins; format: functional
In short: (§1)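 Oral dosing in 0.5% CMC; vehicle to controls. Then carrageenan (0.5 mg/25 ll, freshly suspended in 154 mM saline) injected into the right hind paw subplantar tissue; saline into the left paw. Right-left footpad thickness difference measured by dial gauge calliper every 90 min over 6 h. Inhibition % is relative to vehicle control. n = 6; mean ± SEM.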

Mus musculus [2] = experiment: Antiinflammatory activity against carrageenan-induced paw edema in Swiss albino mouse assessed as swelling thickness at 100 mg/kg, po after 180 mins; format: functional; in short: as §1
Mus musculus [3] = experiment: Antiinflammatory activity against carrageenan-induced paw edema in Swiss albino mouse assessed as swelling thickness at 100 mg/kg, po after 270 mins; format: functional; in short: as §1
Mus musculus [4] = experiment: Antiinflammatory activity against carrageenan-induced paw edema in Swiss albino mouse assessed as swelling thickness at 100 mg/kg, po after 360 mins; format: functional; in short: as §1
Mus musculus [5] = experiment: Inhibition of carrageenan-induced paw edema in Swiss albino mouse at 100 mg/kg, po after 90 mins relative to control; format: functional; settings: 1.5 h; in short: as §1
Mus musculus [6] = experiment: Inhibition of carrageenan-induced paw edema in Swiss albino mouse at 100 mg/kg, po after 180 mins relative to control; format: functional; settings: 3 h; in short: as §1
Mus musculus [7] = experiment: Inhibition of carrageenan-induced paw edema in Swiss albino mouse at 100 mg/kg, po after 270 mins relative to control; format: functional; settings: 4.5 h; in short: as §1
Mus musculus [8] = experiment: Inhibition of carrageenan-induced paw edema in Swiss albino mouse at 100 mg/kg, po after 360 mins relative to control; format: functional; settings: 6 h; in short: as §1
Mus musculus [9] = experiment: Analgesic activity against p-benzoquinone-induced abdominal constriction in Swiss albino mouse assessed as number of writhings at 25 mg/kg, po; format: functional, Abdomen
In short: (§2)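 Test samples given orally in 0.5% CMC; vehicle to controls. 60 min later, 2.5% (v/v) p-benzoquinone in distilled water, 0.1 ml/10 g, given i.p. Mice housed singly; writhes counted for 15 min starting 5 min after injection. Activity is % change from vehicle controls. n = 6; mean ± SEM.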

Mus musculus [10] = experiment: Analgesic activity against p-benzoquinone-induced abdominal constriction in Swiss albino mouse assessed as number of writhings at 50 mg/kg, po; format: functional, Abdomen; in short: as §2
Mus musculus [11] = experiment: Analgesic activity against p-benzoquinone-induced abdominal constriction in Swiss albino mouse assessed as number of writhings at 100 mg/kg, po; format: functional, Abdomen; in short: as §2
Mus musculus [12] = experiment: Analgesic activity against p-benzoquinone-induced abdominal constriction in Swiss albino mouse assessed as number of writhings at 200 mg/kg, po; format: functional, Abdomen; in short: as §2
Mus musculus [13] = experiment: Inhibition of p-benzoquinone-induced writhing in Swiss albino mouse at 25 mg/kg, po relative to control; format: functional
In short: (§3)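 Mice, n = 6 per group, dosed orally with a suspension in 0.5% sodium CMC. 60 min later, 0.1 ml/10 g of 2.5% […] p-benzoquinone in distilled water given ip. Abdominal writhes counted per animal for 15 min, starting 5 min after injection. Expressed as % change in mean writhing count versus vehicle controls.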

Mus musculus [14] = experiment: Inhibition of p-benzoquinone-induced writhing in Swiss albino mouse at 50 mg/kg, po relative to control; format: functional; in short: as §3
Mus musculus [15] = experiment: Inhibition of p-benzoquinone-induced writhing in Swiss albino mouse at 100 mg/kg, po relative to control; format: functional; in short: as §3
Mus musculus [16] = experiment: Inhibition of p-benzoquinone-induced writhing in Swiss albino mouse at 200 mg/kg, po relative to control; format: functional; in short: as §3
Mus musculus [17] = experiment: Gastric-ulcerogenic effect in Swiss albino mouse assessed as lesions at 25 mg/kg, po; format: functional, organism-based; set-up: dose 25 mg/kg
In short: (§4)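 Mice killed under deep ether anesthesia 3 h after the writhing test; the oral dose in 0.5% CMC was the one used in that test. Stomachs removed, opened along the great curvature and examined under a dissecting microscope for lesions or bleeding. Reported as ratio of ulceration; n = 6.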

Mus musculus [18] = experiment: Gastric-ulcerogenic effect in Swiss albino mouse assessed as lesions at 50 mg/kg, po; format: functional, organism-based; set-up: dose 50 mg/kg; in short: as §4
Mus musculus [19] = experiment: Gastric-ulcerogenic effect in Swiss albino mouse assessed as lesions at 100 mg/kg, po; format: functional, organism-based; set-up: dose 100 mg/kg; in short: as §4
Mus musculus [20] = experiment: Antiinflammatory activity against carrageenan-induced paw edema in Swiss albino mouse assessed as swelling thickness at 25 mg/kg, po after 90 mins; format: functional; in short: as §1
Mus musculus [21] = experiment: Antiinflammatory activity against carrageenan-induced paw edema in Swiss albino mouse assessed as swelling thickness at 25 mg/kg, po after 180 mins; format: functional; in short: as §1
Mus musculus [22] = experiment: Antiinflammatory activity against carrageenan-induced paw edema in Swiss albino mouse assessed as swelling thickness at 25 mg/kg, po after 270 mins; format: functional; in short: as §1
Mus musculus [23] = experiment: Antiinflammatory activity against carrageenan-induced paw edema in Swiss albino mouse assessed as swelling thickness at 25 mg/kg, po after 360 mins; format: functional; in short: as §1
Mus musculus [24] = experiment: Antiinflammatory activity against carrageenan-induced paw edema in Swiss albino mouse assessed as swelling thickness at 50 mg/kg, po after 180 mins; format: functional; in short: as §1
Mus musculus [25] = experiment: Antiinflammatory activity against carrageenan-induced paw edema in Swiss albino mouse assessed as swelling thickness at 50 mg/kg, po after 270 mins; format: functional; in short: as §1
Mus musculus [26] = experiment: Antiinflammatory activity against carrageenan-induced paw edema in Swiss albino mouse assessed as swelling thickness at 50 mg/kg, po after 360 mins; format: functional; in short: as §1
Mus musculus [27] = experiment: Antiinflammatory activity against carrageenan-induced paw edema in Swiss albino mouse assessed as swelling thickness at 200 mg/kg, po after 90 mins; format: functional; in short: as §1
Mus musculus [28] = experiment: Antiinflammatory activity against carrageenan-induced paw edema in Swiss albino mouse assessed as swelling thickness at 200 mg/kg, po after 180 mins; format: functional; in short: as §1
Mus musculus [29] = experiment: Antiinflammatory activity against carrageenan-induced paw edema in Swiss albino mouse assessed as swelling thickness at 200 mg/kg, po after 270 mins; format: functional; in short: as §1
Mus musculus [30] = experiment: Antiinflammatory activity against carrageenan-induced paw edema in Swiss albino mouse assessed as swelling thickness at 200 mg/kg, po after 360 mins; format: functional; in short: as §1
Mus musculus [31] = experiment: Inhibition of carrageenan-induced paw edema in Swiss albino mouse at 25 mg/kg, po after 90 mins relative to control; format: functional; settings: 1.5 h; in short: as §1
Mus musculus [32] = experiment: Inhibition of carrageenan-induced paw edema in Swiss albino mouse at 25 mg/kg, po after 180 mins relative to control; format: functional; settings: 3 h; in short: as §1
Mus musculus [33] = experiment: Inhibition of carrageenan-induced paw edema in Swiss albino mouse at 25 mg/kg, po after 270 mins relative to control; format: functional; settings: 4.5 h; in short: as §1
Mus musculus [34] = experiment: Inhibition of carrageenan-induced paw edema in Swiss albino mouse at 25 mg/kg, po after 360 mins relative to control; format: functional; settings: 6 h; in short: as §1
Mus musculus [35] = experiment: Inhibition of carrageenan-induced paw edema in Swiss albino mouse at 50 mg/kg, po after 90 mins relative to control; format: functional; settings: 1.5 h
In short: (§5)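 Mice, n = 6 per group. Test agent given orally as a suspension in 0.5% sodium CMC in distilled water; controls received vehicle only. Afterwards, 0.5 mg/25 ll carrageenan in saline (154 mM NaCl) injected subplantar into the right hind paw, saline into the left. Right-minus-left footpad thickness measured by dial gauge caliper every 90 min for 6 h. Inhibition is relative to vehicle-control group means.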

Mus musculus [36] = experiment: Inhibition of carrageenan-induced paw edema in Swiss albino mouse at 50 mg/kg, po after 180 mins relative to control; format: functional; settings: 3 h; in short: as §1
Mus musculus [37] = experiment: Inhibition of carrageenan-induced paw edema in Swiss albino mouse at 50 mg/kg, po after 270 mins relative to control; format: functional; settings: 4.5 h; in short: as §5
Mus musculus [38] = experiment: Inhibition of carrageenan-induced paw edema in Swiss albino mouse at 50 mg/kg, po after 360 mins relative to control; format: functional; settings: 6 h; in short: as §5
Mus musculus [39] = experiment: Acute toxicity in Swiss albino mouse assessed as lethal effect at 25 mg/kg/day, po after 72 hrs; format: organism-based; set-up: route oral; settings: in vivo
In short: (§6)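 Oral single dose suspended in 0.5% carboxymethylcellulose, given after a 24 h fast; food and water returned 1 h after dosing. Vehicle-only controls. Mice observed at 1 h, then once daily for 72 h, for toxic signs and mortality.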

Mus musculus [40] = experiment: Acute toxicity in Swiss albino mouse assessed as lethal effect at 50 mg/kg/day, po after 72 hrs; format: organism-based; set-up: route oral; settings: in vivo; in short: as §6
Mus musculus [41] = experiment: Acute toxicity in Swiss albino mouse assessed as lethal effect at 100 mg/kg/day, po after 72 hrs; format: organism-based; set-up: route oral; settings: in vivo; in short: as §6
Mus musculus [42] = experiment: Acute toxicity in Swiss albino mouse assessed as lethal effect at 200 mg/kg/day, po after 72 hrs; format: organism-based; set-up: route oral; settings: in vivo; in short: as §6
Mus musculus [43] = experiment: Antiinflammatory activity against carrageenan-induced paw edema in Swiss albino mouse assessed as swelling thickness at 50 mg/kg, po after 90 mins; format: functional; in short: as §1

In the case of `CCSc1nc(-c2ccccc2Cl)n[nH]1`, the Activity (Mus musculus [1]) is reported as 33.2 10^-2mm, the Activity (Mus musculus [2]) is reported as 37.8 10^-2mm and the Activity (Mus musculus [3]) is reported as 42.2 10^-2mm. For the same molecule, the Activity (Mus musculus [4]) was 47.5 10^-2mm, the inhibition in vivo at 100 mg/kg (Mus musculus [5]) was 25.9% and the inhibition in vivo at 100 mg/kg (Mus musculus [6]) was 26.6%. For the same molecule, the inhibition in vivo at 100 mg/kg (Mus musculus [7]) was 28.2%, the inhibition in vivo at 100 mg/kg (Mus musculus [8]) was 30.9% and the Activity (Mus musculus [9]) was 48.5. For the same molecule, the Activity (Mus musculus [10]) was 37.8, the Activity (Mus musculus [11]) was 35.2 and the Activity (Mus musculus [12]) was 41.3. The inhibition in vivo at 25 mg/kg (Mus musculus [13]) was 5.6%, the inhibition in vivo at 50 mg/kg (Mus musculus [14]) was 26.4% and the inhibition in vivo at 100 mg/kg (Mus musculus [15]) was 25.6%. For the same molecule, the inhibition in vivo at 200 mg/kg (Mus musculus [16]) was 19.6%, the Activity (Mus musculus [17]) was “Active” and the Activity (Mus musculus [18]) was “Active”. The Activity (Mus musculus [19]) was “Active”, the Activity (Mus musculus [20]) was 49.3 10^-2mm and the Activity (Mus musculus [21]) was 54.8 10^-2mm. The Activity (Mus musculus [22]) was 60.5 10^-2mm, the Activity (Mus musculus [23]) was 68.9 10^-2mm and the Activity (Mus musculus [24]) was 42.8 10^-2mm. For the same molecule, the Activity (Mus musculus [25]) was 46.8 10^-2mm, the Activity (Mus musculus [26]) was 50.7 10^-2mm and the Activity (Mus musculus [27]) was 55.8 10^-2mm. For the same molecule, the Activity (Mus musculus [28]) was 61.2 10^-2mm, the Activity (Mus musculus [29]) was 67.9 10^-2mm and the Activity (Mus musculus [30]) was 75.9 10^-2mm. For the same molecule, the inhibition in vivo at 25 mg/kg (Mus musculus [31]) was 7.3%, the inhibition in vivo at 25 mg/kg (Mus musculus [32]) was 7.7% and the inhibition in vivo at 25 mg/kg (Mus musculus [33]) was 6.6%. The inhibition in vivo at 25 mg/kg (Mus musculus [34]) was 4.3%, the inhibition in vivo at 50 mg/kg (Mus musculus [35]) was 15% and the inhibition in vivo at 50 mg/kg (Mus musculus [36]) was 27.9%. For the same molecule, the inhibition in vivo at 50 mg/kg (Mus musculus [37]) was 27.8%, the inhibition in vivo at 50 mg/kg (Mus musculus [38]) was 29.6% and the Activity (Mus musculus [39]) was “Non-toxic”. The Activity (Mus musculus [40]) was “Non-toxic”, the Activity (Mus musculus [41]) was “Non-toxic” and the Activity (Mus musculus [42]) was “Non-toxic”. For the same molecule, the Activity (Mus musculus [43]) was 45.2 10^-2mm.

Source: ChEMBL document CHEMBL1142894, “Preparation of 5-aryl-3-alkylthio-l,2,4-triazoles and corresponding sulfones with antiinflammatory-analgesic activity” (Bioorg Med Chem, 2007)
